For assay [1], the species on record is Bos taurus. The assay is described as follows: Inhibition of bovine heart phosphodiesterase at 50 uM (no inhibition).
Assay [2] has as its system Cavia porcellus. Nature of the assay: Topical effective dose when coapplied with phorbol ester (PMA) was assessed by ear weight as a reflection of edema. Type of assay: functional.
In assay [3] the test system is Homo sapiens. Nature of the assay: Blood plasma levels of compound after 40 mg/kg oral dose of compound at 1 hr. Type of assay: functional, organism-based. More on the design: dose 40 mg/kg. An outline of the steps:
(§1)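 Single 40 mg/kg oral dose; blood plasma drug level sampled at 1 h and 12 h after dosing.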

Assay [4] has as its target T1, Cysteinyl leukotriene receptor 1 (Cavia porcellus) (UniProt Q2NNR5).
T1 sequence (whole entry): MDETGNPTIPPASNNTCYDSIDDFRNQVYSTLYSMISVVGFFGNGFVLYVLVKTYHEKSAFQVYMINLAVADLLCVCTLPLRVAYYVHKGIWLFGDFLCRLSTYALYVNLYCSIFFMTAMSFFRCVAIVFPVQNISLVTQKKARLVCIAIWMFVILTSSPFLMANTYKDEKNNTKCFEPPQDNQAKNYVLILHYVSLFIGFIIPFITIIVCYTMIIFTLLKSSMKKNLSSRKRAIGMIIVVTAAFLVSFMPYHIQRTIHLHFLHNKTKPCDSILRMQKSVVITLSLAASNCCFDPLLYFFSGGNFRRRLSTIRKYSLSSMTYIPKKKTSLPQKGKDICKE
Nature of the assay: Inhibition of binding to the leukotriene D4 receptor at 1*10e-5 M concentration. An outline of the steps: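 Competition binding at LTD4 receptor: protein adjusted to about 0.1 nM receptor with 1 nM [3H]LTD4, 30 min at 24 °C; bound and free ligand separated by filtration. Compound tested at 1×10^-5 M.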

The test system of assay [5] is Homo sapiens. Nature of the assay: Blood plasma levels of compound after 40 mg/kg oral dose of compound at 12 hr. Type of assay: functional, organism-based. More on the design: dose 40 mg/kg. An outline of the steps: as §1
The species entered for assay [6] is Homo sapiens. Nature of the assay: Inhibition of human neutrophil leukotriene B4 induced neutrophil degranulation. It counts as functional. An outline of the steps:
(§2)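 Human neutrophils (3×10^6 in 1 mL HBSS) preincubated with cytochalasin B (5 µg) 5 min at 37 °C, then compound 7 min, then stimulated 2-20 min with LTB4 5×10^-8 M. Degranulation read as myeloperoxidase released into medium; pellets sonicated in phosphate buffer with 0.4% Triton X-100, supernatants brought to 0.4% Triton, both assayed.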

For assay [7], the species on record is Homo sapiens. Nature of the assay: Inhibition of human neutrophil leukotriene B4 induced neutrophil chemotaxis. Type of assay: functional. An outline of the steps:
(§3)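 Human neutrophils isolated from citrated peripheral blood by 5% dextran sedimentation, Histopaque centrifugation and hypotonic erythrocyte lysis. 3×10^6 cells/mL in HEPES-buffered HBSS in upper well of modified Boyden chamber; lower well, across polycarbonate membrane, held HBSS or 3×10^-8 M LTB4 ± compound. 90 min, 37 °C; lower-well cells lysed, nuclei counted (Coulter); % inhibition after subtracting mean HBSS random migration.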

Assay [8] is filed under the species Homo sapiens. The assay is described as follows: Inhibition of human neutrophil leukotriene B4 induced neutrophil chemotaxis at 10e-5 M compound concentration; NA = not active. Type of assay: functional. An outline of the steps:
as §3

For assay [9], the species on record is Homo sapiens. Nature of the assay: Inhibition of human neutrophil leukotriene B4 induced neutrophil degranulation at 10e-5 M compound concentration; NA = not active. Type of assay: functional. An outline of the steps:
as §2

In general, inhibition refers to the percentage by which the read-out fell short of the control. Usually IC50 stands for the midpoint of a concentration-inhibition curve. A higher IC50 goes with weaker potency in that assay.

Molecules are shown by their SMILES. Calls of active or inactive are those of the source. The calls are words filed in the database; no cut-off is given here.

With `CCCc1c(OCCCOc2ccc(C(C)=O)c(OC)c2CCC)ccc2c1OC(C(=O)O)CC2` (centres undefined) [SC-41390], the inhibition entry in assay [1] is “inactive”. Moreover, the ED50 in assay [2] was determined as 4.1 uM ear-1. Further, the Plasma level was 7 µg/mL in assay [3] and 12 µg/mL in [5]. The compound further came in with an inhibition in assay [4] of 4%. The IC50 is 1 µM in assay [6] and 2 µM in [7].

`CCCc1c(OCCCOc2ccc3c(c2CCC)OC(C(=O)O)CC3)ccc(C(C)=O)c1O` (centres undefined): the outcome in assay [8] and in assay [9] was inactive.
